# Reference: ChEMBL document CHEMBL4330109, “Parallel synthesis of a bis-triazoles library as psammaplin A analogues: A new wave of antibiofilm compounds?” (Bioorg Med Chem Lett, 2019)
# What was measured:
# [1] = tested on: Pseudoalteromonas lipolytica; experiment: Anti-biofilm activity against Pseudoalteromonas lipolytica TC8 assessed as inhibition of bacterial adhesion incubated for 15 hrs at 20 degC by Syto 61 dye based fluorimetric assay; assay type: functional, organism-based
# Summary of the method: (§1)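 Biofilm formation (adhesion) of the marine strains was measured with the Syto 61 fluorophore, using a method adapted from Leroy et al. Compounds were first screened at 200 µM, and the value is % adhesion at that concentration. EC50 values were derived from the same assay.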
# [2] = tested on: Pseudoalteromonas lipolytica; experiment: Anti-biofilm activity against Pseudoalteromonas lipolytica TC8 assessed as bacterial adhesion at 200 uM incubated for 15 hrs at 20 degC by Syto 61 dye based fluorimetric assay relative to control; assay type: functional; summary of the method: as §1
# Paracoccus sp. [3] = experiment: Anti-biofilm activity against Paracoccus sp. 4M6 assessed as bacterial adhesion at 200 uM incubated for 15 hrs at 20 degC by Syto 61 dye based fluorimetric assay relative to control; assay type: functional; summary of the method: as §1
# Paracoccus sp. [4] = experiment: Anti-biofilm activity against Paracoccus sp. 4M6 assessed as inhibition of bacterial adhesion incubated for 15 hrs at 20 degC by Syto 61 dye based fluorimetric assay; assay type: functional, organism-based; summary of the method: as §1
# Pseudoalteromonas ulvae [5] = experiment: Anti-biofilm activity against Pseudoalteromonas ulvae TC14 assessed as inhibition of bacterial adhesion incubated for 15 hrs at 20 degC by Syto 61 dye based fluorescence assay; assay type: functional, organism-based; summary of the method: as §1
# Pseudoalteromonas ulvae [6] = experiment: Anti-biofilm activity against Pseudoalteromonas ulvae TC14 assessed as bacterial adhesion at 200 uM incubated for 15 hrs at 20 degC by Syto 61 dye based fluorescence assay relative to control; assay type: functional; summary of the method: as §1
# [7] = tested on: Pseudoalteromonas lipolytica; experiment: Effect on cell viability of Pseudoalteromonas lipolytica TC8 at 5 uM measured after 6 hrs by resazurin dye based fluorescence assay; assay type: organism-based
# Summary of the method: (§2)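 Viability was scored with resazurin, following the same protocol as the Syto 61 antiadhesion assay. Compounds were tested at 5, 10, 20, 50, 100 and 200 µM on each strain, and the 5 and 100 µM points are the ones reported.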
# Paracoccus sp. [8] = experiment: Growth inhibition of Paracoccus sp. 4M6 at 100 uM measured every hr for 6 hrs by turbidimetric method; assay type: organism-based; details: in vivo
# Summary of the method: (§3)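 Bacterial growth of TC14, TC8 and 4M6 was followed with test compounds at 100 µM. Ampicillin at 5 µM served as the reference antibiotic.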
# Paracoccus sp. [9] = experiment: Effect on cell viability of Paracoccus sp. 4M6 at 5 uM measured after 6 hrs by resazurin dye based fluorescence assay; assay type: organism-based; summary of the method: as §2
# Pseudoalteromonas ulvae [10] = experiment: Growth inhibition of Pseudoalteromonas ulvae TC14 at 100 uM measured every hr for 6 hrs by turbidimetric method; assay type: organism-based; details: in vivo; summary of the method: as §3
# [11] = tested on: Pseudoalteromonas lipolytica; experiment: Growth inhibition of Pseudoalteromonas lipolytica TC8 at 100 uM measured every hr for 6 hrs by turbidimetric method; assay type: organism-based; details: in vivo; summary of the method: as §3
# Pseudoalteromonas ulvae [12] = experiment: Effect on cell viability of Pseudoalteromonas ulvae TC14 at 5 uM measured after 6 hrs by resazurin dye based fluorescence assay; assay type: organism-based; summary of the method: as §2
# Pseudoalteromonas ulvae [13] = experiment: Effect on cell viability of Pseudoalteromonas ulvae TC14 at 100 uM measured after 6 hrs by resazurin dye based fluorescence assay; assay type: organism-based; summary of the method: as §2
# [14] = tested on: Pseudoalteromonas lipolytica; experiment: Effect on cell viability of Pseudoalteromonas lipolytica TC8 at 100 uM measured after 6 hrs by resazurin dye based fluorescence assay; assay type: organism-based; summary of the method: as §2
# Paracoccus sp. [15] = experiment: Effect on cell viability of Paracoccus sp. 4M6 at 100 uM measured after 6 hrs by resazurin dye based fluorescence assay; assay type: organism-based; summary of the method: as §2
# [16] = tested on: Pseudoalteromonas lipolytica; experiment: Growth inhibition of Pseudoalteromonas lipolytica TC8 at 5 uM measured every hr for 6 hrs by turbidimetric method; assay type: organism-based; details: in vivo; summary of the method: as §3
# Pseudoalteromonas ulvae [17] = experiment: Growth inhibition of Pseudoalteromonas ulvae TC14 at 5 uM measured every hr for 6 hrs by turbidimetric method; assay type: organism-based; details: in vivo; summary of the method: as §3
# Paracoccus sp. [18] = experiment: Growth inhibition of Paracoccus sp. 4M6 at 5 uM measured every hr for 6 hrs by turbidimetric method; assay type: organism-based; details: in vivo; summary of the method: as §3
# [19] = Pseudoalteromonas lipolytica, TC8, 15 h
# [20] = Paracoccus sp. (in: a-proteobacteria), 4M6, 15 h
# [21] = Pseudoalteromonas ulvae, TC14, 15 h
Compound,"EC50 [1, 19] [µM]",EC50 (Paracoccus sp. [4]; [20]) [µM],EC50 (Pseudoalteromonas ulvae [5]; [21]) [µM],Activity [2] [%],Activity (Paracoccus sp. [3]) [%],Activity (Pseudoalteromonas ulvae [6]) [%],also measured
CN(C)CCCOc1ccc(CCn2cc(CCCc3cn(CCc4ccc(OCCCN(C)C)c(Br)c4)nn3)nn2)cc1Br,> 200,> 200,> 200,,77.2,,
CN(C)CCOc1ccc(CCn2cc(CNCc3cn(CCc4ccc(OCCN(C)C)c(Br)c4)nn3)nn2)cc1Br,,> 200,,,51.8,40.9,
CN(C)CCOc1ccc(CCn2cc(CCCCc3cn(CCc4ccc(OCCN(C)C)c(Br)c4)nn3)nn2)cc1Br,> 200,> 200,> 200,58.5,57.4,,
COc1ccc(CCn2cc(-c3cccc(-c4cn(CCc5ccc(OC)c(Br)c5)nn4)c3)nn2)cc1Br,> 200,> 200,> 200,101.1,76.2,74.1,
Oc1ccc(CCn2cc(CCCc3cn(CCc4ccc(O)c(Br)c4)nn3)nn2)cc1Br,> 200,> 200,> 200,63.5,83.4,53.1,
CN(C)CCOc1ccc(CCn2cc(CCCc3cn(CCc4ccc(OCCN(C)C)c(Br)c4)nn3)nn2)cc1Br,> 200,> 200,> 200,57,51.5,,
Oc1ccc(CCn2cc(CCCCCCc3cn(CCc4ccc(O)c(Br)c4)nn3)nn2)cc1Br,> 200,> 200,> 200,75,78.1,61.7,
CN(C)CCOc1ccc(CCn2cc(-c3cccc(-c4cn(CCc5ccc(OCCN(C)C)c(Br)c5)nn4)c3)nn2)cc1Br,> 200,> 200,> 200,65.1,66.9,62.2,
CN(C)CCCOc1ccc(CCn2cc(CCCCCCc3cn(CCc4ccc(OCCCN(C)C)c(Br)c4)nn3)nn2)cc1Br,> 200,> 200,> 200,72.3,84.7,71,
COc1ccc(CCn2cc(CCCc3cn(CCc4ccc(OC)c(Br)c4)nn3)nn2)cc1Br,> 200,> 200,> 200,50,49.2,,
COc1ccc(CCn2cc(CCCCCCc3cn(CCc4ccc(OC)c(Br)c4)nn3)nn2)cc1Br,> 200,> 200,> 200,78.3,69.2,62.7,
Oc1ccc(CCn2cc(-c3cccc(-c4cn(CCc5ccc(O)c(Br)c5)nn4)c3)nn2)cc1Br,> 200,> 200,> 200,66.5,61.5,56.8,
Oc1ccc(CCn2cc(CCCCc3cn(CCc4ccc(O)c(Br)c4)nn3)nn2)cc1Br,> 200,> 200,> 200,,52.4,,
CN(C)CCCOc1ccc(CCn2cc(COCc3cn(CCc4ccc(OCCCN(C)C)c(Br)c4)nn3)nn2)cc1Br,> 200,> 200,,,53.7,,
COc1ccc(CCn2cc(CCCCc3cn(CCc4ccc(OC)c(Br)c4)nn3)nn2)cc1Br,> 200,> 200,> 200,,50.9,,
CN(C)CCCOc1ccc(CCn2cc(-c3cccc(-c4cn(CCc5ccc(OCCCN(C)C)c(Br)c5)nn4)c3)nn2)cc1Br,> 200,> 200,> 200,71.6,78.1,65.3,
CC1(C)S[C@@H]2[C@H](NC(=O)[C@H](N)c3ccccc3)C(=O)N2[C@H]1C(=O)O [AMPICILLIN],,,,,,,Activity [7]: Toxic; growth inhibition (GI) [16]: Toxic; Activity (Paracoccus sp. [9]): Toxic; growth inhibition (GI) (Pseudoalteromonas ulvae [17]): Toxic; growth inhibition (GI) (Paracoccus sp. [18]): Toxic; Activity (Pseudoalteromonas ulvae [12]): Toxic
tributyltin-oxide,,,,,,,EC50 [1]: 7 µM; EC50 (Paracoccus sp. [4]): 4 µM; EC50 (Pseudoalteromonas ulvae [5]): 0.7 µM

# The next lines start with results.
"EC50 [1, 19] [µM]",EC50 (Paracoccus sp. [4]; [20]) [µM],EC50 (Pseudoalteromonas ulvae [5]; [21]) [µM],Compound,Activity [2] [%],Activity (Paracoccus sp. [3]) [%],Activity (Pseudoalteromonas ulvae [6]) [%],also measured
> 200,> 200,> 200,CN(C)CCOc1ccc(CCn2cc(CCCCCCc3cn(CCc4ccc(OCCN(C)C)c(Br)c4)nn3)nn2)cc1Br,54.4,59.5,,
> 200,> 200,> 200,CN(C)CCCOc1ccc(CCn2cc(CCCCc3cn(CCc4ccc(OCCCN(C)C)c(Br)c4)nn3)nn2)cc1Br,89.2,80.7,66.5,
,> 200,> 200,CN(C)CCCOc1ccc(CCn2cc(CNCc3cn(CCc4ccc(OCCCN(C)C)c(Br)c4)nn3)nn2)cc1Br,,56.3,45,
80.3,88.3,59.9,Oc1ccc(CCn2cc(CNCc3cn(CCc4ccc(O)c(Br)c4)nn3)nn2)cc1Br,,27.9,,
15,3.5,0.4,CN(C)CCCOc1ccc(CCn2cc(-c3ccc(-c4cn(CCc5ccc(OCCCN(C)C)c(Br)c5)nn4)cc3)nn2)cc1Br,5.3,5.1,0.6,Activity [7]: Non-Toxic; growth inhibition (GI) (Paracoccus sp. [8]): Toxic; Activity (Paracoccus sp. [9]): Non-Toxic; growth inhibition (GI) (Pseudoalteromonas ulvae [10]): Toxic; growth inhibition (GI) [11]: Toxic; Activity (Pseudoalteromonas ulvae [12]): Non-Toxic; Activity (Pseudoalteromonas ulvae [13]): Toxic; Activity [14]: Toxic; Activity (Paracoccus sp. [15]): Toxic
,194,,COc1ccc(CCn2cc(CNCc3cn(CCc4ccc(OC)c(Br)c4)nn3)nn2)cc1Br,,46.3,,
,164,,COc1ccc(CCn2cc(COCc3cn(CCc4ccc(OC)c(Br)c4)nn3)nn2)cc1Br,42.8,44.9,38.5,
,146,91.8,CN(C)CCOc1ccc(CCn2cc(COCc3cn(CCc4ccc(OCCN(C)C)c(Br)c4)nn3)nn2)cc1Br,,40.4,,
,198,,Oc1ccc(CCn2cc(COCc3cn(CCc4ccc(O)c(Br)c4)nn3)nn2)cc1Br,50.3,47.8,40.3,
5.1,5.1,0.9,CN(C)CCOc1ccc(CCn2cc(-c3ccc(-c4cn(CCc5ccc(OCCN(C)C)c(Br)c5)nn4)cc3)nn2)cc1Br,14.6,10.1,0,Activity [7]: Non-Toxic; growth inhibition (GI) (Paracoccus sp. [8]): Toxic; Activity (Paracoccus sp. [9]): Non-Toxic; growth inhibition (GI) (Pseudoalteromonas ulvae [10]): Toxic; growth inhibition (GI) [11]: Toxic; Activity (Pseudoalteromonas ulvae [12]): Non-Toxic; Activity (Pseudoalteromonas ulvae [13]): Toxic; Activity [14]: Toxic; Activity (Paracoccus sp. [15]): Toxic
> 200,59.9,40.9,Oc1ccc(CCn2cc(-c3ccc(-c4cn(CCc5ccc(O)c(Br)c5)nn4)cc3)nn2)cc1Br,,31.8,31.1,
